Reference: ChEMBL document CHEMBL5584302, “Exploration of Hydrazide-Based HDAC8 PROTACs for the Treatment of Hematological Malignancies and Solid Tumors” (J Med Chem, 2024)
Calls of active or inactive are those of the source. The calls are words filed in the database; no cut-off is given here.

What was measured:
HCT-116 [1] = assay: Induction of apoptosis in human HCT-116 cells assessed as necrotic cells at 10 uM measured after 48 hrs in presence of N-(4-(2-Hexylhydrazine-1-carbonyl)benzyl)acetamide by AnnexinV/FITC and PI staining based flow cytometry analysis (reference value: […]); format: functional
Jurkat [2] = assay: Induction of apoptosis in human Jurkat cells assessed as increase in caspase 3/7 activity at 5 uM incubated for 48 hrs in presence of N-(4-(2-Hexylhydrazine-1-carbonyl)benzyl)acetamide; format: functional, cell-based
A549 = assay: Antiproliferative activity against human A549 cells assessed as inhibition of cell growth measured after 72 hrs in presence of N-(4-(2-Hexylhydrazine-1-carbonyl)benzyl)acetamide by MTS assay; format: functional, cell-based; details: A549, 72 h
HCT-116 [3] = assay: Induction of apoptosis in human HCT-116 cells assessed as late apoptotic cells at 10 uM measured after 48 hrs in presence of N-(4-(2-Hexylhydrazine-1-carbonyl)benzyl)acetamide by AnnexinV/FITC and PI staining based flow cytometry analysis (reference value: 1.96%); format: functional
Jurkat [4] = assay: Antiproliferative activity against human Jurkat cells assessed as inhibition of cell growth measured after 72 hrs in presence of N-(4-(2-Hexylhydrazine-1-carbonyl)benzyl)acetamide by MTS assay; format: functional, cell-based
HCT-116 [5] = assay: Induction of apoptosis in human HCT-116 cells assessed as early apoptotic cells at 10 uM measured after 48 hrs in presence of N-(4-(2-Hexylhydrazine-1-carbonyl)benzyl)acetamide by AnnexinV/FITC and PI staining based flow cytometry analysis (reference value: 5.39%); format: functional
HCT-116 [6] = assay: Antiproliferative activity against human HCT-116 cells assessed as inhibition of cell growth measured after 72 hrs in presence of N-(4-(2-Hexylhydrazine-1-carbonyl)benzyl)acetamide by MTS assay; format: functional, cell-based; details: HCT-116, 72 h
THP-1 [7] = assay: Antiproliferative activity against human THP-1 cells assessed as inhibition of cell growth measured after 72 hrs in presence of N-(4-(2-Hexylhydrazine-1-carbonyl)benzyl)acetamide by MTS assay; format: functional, cell-based; details: THP-1, 72 h
HCT-116 [8] = assay: Induction of apoptosis in human HCT-116 cells assessed as increase in caspase 3/7 activity at 5 uM incubated for 48 hrs in presence of N-(4-(2-Hexylhydrazine-1-carbonyl)benzyl)acetamide; format: functional, cell-based
HCT-116 [9] = assay: Induction of apoptosis in human HCT-116 cells assessed as viable cells at 10 uM measured after 48 hrs in presence of N-(4-(2-Hexylhydrazine-1-carbonyl)benzyl)acetamide by AnnexinV/FITC and PI staining based flow cytometry analysis (reference value: 91.3%); format: functional; details: read-out: Activity
Jurkat [10] = assay: Upregulation of Ac-HH3 level in human Jurkat cells incubated for 6 hrs by Western blot analysis; format: functional, cell-based
Summary of the method: (§1)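 Jurkat cells exposed to the indicated compound concentrations for 6 h. Ac-SMC3 and Ac-HH3 were detected by Western blot with GAPDH as loading control. Bands were quantified by densitometry and normalized to the DMSO-treated group. Data are mean ± SEM of two independent experiments, compared with DMSO by one-way ANOVA.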

Jurkat [11] = assay: Effect on Ac-tubulin level in human Jurkat cells at 0.33 to 0.11 uM incubated for 6 hrs by Western blot analysis; format: functional, cell-based; details: dose 0.33-0.11 µM
Summary of the method: (§2)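 Cells were exposed to the compound for 6 h. Acetylated tubulin was detected by Western blot, with GAPDH as the loading control.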

HCT-116 [12] = assay: Effect on Ac-tubulin level in human HCT-116 cells at 0.33 to 0.11 uM incubated for 6 hrs by Western blot analysis; format: functional, cell-based; details: dose 0.33-0.11 µM; summary of the method: as §2
THP-1 [13] = assay: Upregulation of Ac-HH3 level in human THP-1 cells at 1.1 to 3.3 uM measured after 24 hrs by Western blot analysis; format: functional, cell-based; details: dose 1.1-3.3 µM
Summary of the method: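 THP-1 cells were exposed to the compound at the indicated concentrations for 24 h, then immunoblotted for Ac-HH3, Ac-SMC3, Ac-tubulin and HDAC8 with GAPDH as loading control. Band intensities were quantified and normalized to the DMSO-treated group. Data are mean ± SEM of two independent experiments, analysed by one-way ANOVA against DMSO.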

HCT-116 [14] = assay: Upregulation of Ac-HH3 level in human HCT-116 cells incubated for 6 hrs by Western blot analysis; format: functional, cell-based; details: dose 0.004-3.3 µM
Summary of the method: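 HCT116 cells were incubated with graded concentrations for 6 h. Ac-HH3 was detected by Western blot with GAPDH as the loading control, then quantified by densitometry and normalized to DMSO-treated cells. Data are mean ± SEM of two independent experiments, compared against DMSO by one-way ANOVA.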

Jurkat [15] = assay: Upregulation of Ac-HH3 level in human Jurkat cells at 3.7 to […] uM incubated for 6 hrs by Western blot analysis; format: functional, cell-based; details: dose 3.7-33.3 µM
Jurkat [16] = assay: Upregulation of AcHH3 level on human Jurkat cells at 1 to 10 uM measured after 48 hrs by Western blot analysis; format: functional, cell-based; details: dose 1-10 µM
Jurkat [17] = assay: Upregulation of Ac-tubulin level in human Jurkat cells at 1 uM measured after 6 hrs by Western blot analysis; format: functional, cell-based
Summary of the method: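 Jurkat cells were treated for 6 h at the indicated concentrations. Acetylated tubulin was probed by Western blot, with GAPDH as loading control.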

Jurkat [18] = assay: Upregulation of Ac-HH3 level in human Jurkat cells at 0.004 to 0.33 uM incubated for 6 hrs by Western blot analysis; format: functional, cell-based; details: dose 0.004-0.33 µM
Summary of the method: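 Jurkat cells were exposed to the compound for 6 h. Ac-SMC3, Ac-HH3, Ac-tubulin and HDAC8 were probed by Western blot with GAPDH as loading control. Ac-HH3 bands were quantified by densitometry and normalized to the DMSO-treated group. Values are mean ± SEM of two independent experiments, compared with DMSO by one-way ANOVA.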

Jurkat [19] = assay: Upregulation of Ac-SMC3 level in human Jurkat cells at 1 uM measured after 6 hrs by Western blot analysis; format: functional, cell-based; summary of the method: as §1
Jurkat [20] = assay: Upregulation of Ac-HH3 level in human Jurkat cells at 1 uM measured after 6 hrs by Western blot analysis; format: functional, cell-based; summary of the method: as §1
Jurkat [21] = assay: Induction of apoptosis in human Jurkat cells assessed as increase in caspase 3/7 activity at 5 uM incubated for 48 hrs; format: functional, cell-based
Jurkat [22] = assay: Upregulation of AcHH4 level on human Jurkat cells at 1 to 10 uM measured after 48 hrs by Western blot analysis; format: functional, cell-based; details: dose 1-10 µM
HCT-116 [23] = assay: Induction of apoptosis in human HCT-116 cells assessed as increase in caspase 3/7 activity at 5 uM incubated for 48 hrs; format: functional, cell-based
THP-1 [24] = assay: cells; details: Homo sapiens, THP-1, 72 h
Jurkat [25] = assay: Upregulation of Ac-HH3 level in human Jurkat cells at 0.4 to […] uM incubated for 24 hrs by Western blot analysis; format: functional, cell-based; details: dose 0.4-33.3 µM
Jurkat [26] = assay: Upregulation of Ac-HH4 level in human Jurkat cells at 0.4 to […] uM incubated for 24 hrs by Western blot analysis; format: functional, cell-based; details: dose 0.4-33.3 µM
Jurkat [27] = assay: Upregulation of Ac-SMC3 level in human Jurkat cells at high concentration incubated for 6 hrs by Western blot analysis; format: functional, cell-based; summary of the method: as §1
[28] = molecular target: Protein cereblon/Histone deacetylase 8 (Homo sapiens) (UniProt Q9BY41+Q96SW2); assay: PROTAC activity at CRBN/HDAC8 in human Jurkat cells assessed as induction of HDAC8 degradation at 10 uM measured after 48 hrs by Western blot analysis; format: cell-based
Protein cereblon/Histone deacetylase 8 (Homo sapiens), sequence (Q96SW2 whole entry, looked up): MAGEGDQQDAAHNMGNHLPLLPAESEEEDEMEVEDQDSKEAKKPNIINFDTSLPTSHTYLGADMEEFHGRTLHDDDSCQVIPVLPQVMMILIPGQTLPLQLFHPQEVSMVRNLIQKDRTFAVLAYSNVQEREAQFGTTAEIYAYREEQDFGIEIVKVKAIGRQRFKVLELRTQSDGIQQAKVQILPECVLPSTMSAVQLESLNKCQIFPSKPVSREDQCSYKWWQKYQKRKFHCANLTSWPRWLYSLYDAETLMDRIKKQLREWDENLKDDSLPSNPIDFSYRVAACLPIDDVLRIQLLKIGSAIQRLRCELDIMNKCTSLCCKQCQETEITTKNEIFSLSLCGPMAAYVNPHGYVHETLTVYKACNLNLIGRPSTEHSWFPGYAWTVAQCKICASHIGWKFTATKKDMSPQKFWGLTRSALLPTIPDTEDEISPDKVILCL
Protein cereblon/Histone deacetylase 8 (Homo sapiens), sequence (Q9BY41 whole entry, looked up): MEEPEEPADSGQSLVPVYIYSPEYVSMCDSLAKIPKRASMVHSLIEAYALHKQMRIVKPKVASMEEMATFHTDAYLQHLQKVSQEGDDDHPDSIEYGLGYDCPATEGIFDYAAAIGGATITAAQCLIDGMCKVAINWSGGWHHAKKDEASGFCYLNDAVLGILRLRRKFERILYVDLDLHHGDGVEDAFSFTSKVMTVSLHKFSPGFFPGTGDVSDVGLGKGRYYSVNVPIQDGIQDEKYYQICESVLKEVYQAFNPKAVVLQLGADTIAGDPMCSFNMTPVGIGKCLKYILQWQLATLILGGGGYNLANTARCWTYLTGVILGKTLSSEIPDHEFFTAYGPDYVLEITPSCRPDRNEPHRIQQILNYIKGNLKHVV

HCT-116 [29] = assay: Induction of apoptosis in human HCT-116 cells assessed as early apoptotic cells at 10 uM measured after 48 hrs in presence of tert-butyl 2-(4-(4-((2,6-dioxopiperidin-3-yl)amino)phenyl)piperidin-1-yl)acetate by AnnexinV/FITC and PI staining based flow cytometry analysis (reference value: 5.39%); format: functional
HCT-116 [30] = assay: Induction of apoptosis in human HCT-116 cells assessed as necrotic cells at 10 uM measured after 48 hrs in presence of tert-butyl 2-(4-(4-((2,6-dioxopiperidin-3-yl)amino)phenyl)piperidin-1-yl)acetate by AnnexinV/FITC and PI staining based flow cytometry analysis (reference value: […]); format: functional
Jurkat [31] = assay: Effect on AcHH4 level on human Jurkat cells at 10 uM measured after 48 hrs by Western blot analysis; format: functional, cell-based
HCT-116 [32] = assay: Induction of apoptosis in human HCT-116 cells assessed as late apoptotic cells at 10 uM measured after 48 hrs in presence of tert-butyl 2-(4-(4-((2,6-dioxopiperidin-3-yl)amino)phenyl)piperidin-1-yl)acetate by AnnexinV/FITC and PI staining based flow cytometry analysis (reference value: 1.96%); format: functional
Jurkat [33] = assay: Upregulation of Ac-HH3 level in human Jurkat cells at high concentration incubated for 6 hrs by Western blot analysis; format: functional, cell-based; summary of the method: as §1
HCT-116 [34] = assay: Induction of apoptosis in human HCT-116 cells assessed as increase in caspase 3/7 activity at 5 uM incubated for 48 hrs in presence of tert-butyl 2-(4-(4-((2,6-dioxopiperidin-3-yl)amino)phenyl)piperidin-1-yl)acetate; format: functional, cell-based
HCT-116 [35] = assay: Induction of apoptosis in human HCT-116 cells assessed as viable cells at 10 uM measured after 48 hrs in presence of tert-butyl 2-(4-(4-((2,6-dioxopiperidin-3-yl)amino)phenyl)piperidin-1-yl)acetate by AnnexinV/FITC and PI staining based flow cytometry analysis (reference value: 91.3%); format: functional; details: read-out: Activity
Jurkat [36] = assay: Effect on AcHH3 level on human Jurkat cells at 10 uM measured after 48 hrs by Western blot analysis; format: functional, cell-based
Jurkat [37] = assay: Induction of apoptosis in human Jurkat cells assessed as increase in caspase 3/7 activity at 5 uM incubated for 48 hrs in presence of tert-butyl 2-(4-(4-((2,6-dioxopiperidin-3-yl)amino)phenyl)piperidin-1-yl)acetate; format: functional, cell-based

CC(C)(C)OC(=O)CN1CCC(c2ccc(NC3CCC(=O)NC3=O)cc2)CC1 (centres undefined)
Activity (HCT-116 [1]): 3.33%
Activity (Jurkat [2]): inactive
IC50 (A549): > 33.3 µM
Activity (HCT-116 [3]): 3.87%
IC50 (Jurkat [4]): > 33.3 µM
Activity (HCT-116 [5]): 19.6%
IC50 (HCT-116 [6]): > 33.3 µM
IC50 (THP-1 [7]): > 33.3 µM
Activity (HCT-116 [8]): inactive
viability at 10 µM (HCT-116 [9]): 73.2%

CCCCCCNNC(=O)c1ccc(CNC(=O)CN2CCC(c3ccc(NC(C)=O)cc3)CC2)cc1
Activity (Jurkat [10]): Dose-Dependent Effect
Activity (Jurkat [11]): inactive
Activity (HCT-116 [12]): inactive
Activity (THP-1 [13]): Active
Activity (HCT-116 [14]): Dose-Dependent Effect

CCCCCCN(NC(=O)c1ccc(CNC(=O)CN2CCC(c3ccc(NC4CCC(=O)NC4=O)cc3)CC2)cc1)C(=O)OC(C)(C)C (centres undefined)
Activity (Jurkat [15]): inactive

O=C(CCCCCCC(=O)Nc1ccccc1)NO
Activity (Jurkat [16]): Active
Activity (Jurkat [17]): Active
Activity (Jurkat [18]): Active
Activity (Jurkat [19]): inactive
Activity (Jurkat [20]): Active
Activity (Jurkat [21]): Active
Activity (Jurkat [22]): Active
Activity (HCT-116 [23]): Active

Nc1ccccc1NC(=O)c1ccc(CNC(=O)OCc2cccnc2)cc1 [ENTINOSTAT]
IC50 (THP-1 [24]): 2.3 µM

COc1ccc(Cn2ccc3ccc(C(=O)NO)cc32)cc1
Activity (Jurkat [25]): inactive
Activity (Jurkat [26]): inactive

CCCCCCNNC(=O)c1ccc(CNC(C)=O)cc1
Activity (Jurkat [27]): Active
Activity [28]: inactive
Activity (HCT-116 [29]): 19.6%
Activity (HCT-116 [30]): 3.33%
Activity (Jurkat [31]): inactive
Activity (Jurkat [19]): inactive
Activity (HCT-116 [32]): 3.87%
Activity (Jurkat [33]): Active
Activity (HCT-116 [34]): inactive
viability at 10 µM (HCT-116 [35]): 73.2%
Activity (Jurkat [36]): inactive
Activity (Jurkat [37]): inactive
